Data as given in ChEMBL document CHEMBL1140206 (J Med Chem, 2008).

Assays:
[1] = target: Neuronal acetylcholine receptor; alpha4/beta2 (Rattus norvegicus, UniProt P09483+P12390); test: Displacement of [3H]epibatidine from rat recombinant alpha4beta2 nAChR expressed in HEK293 cells; assay type: cell-based
[2] = target: T1, Neuronal acetylcholine receptor; alpha3/beta4 (Rattus norvegicus, UniProt P04757+P12392); test: Displacement of [3H]epibatidine from rat recombinant alpha-3-beta-4 nAChR expressed in HEK293 cells; assay type: cell-based
[3] = target: Neuronal acetylcholine receptor; alpha4/beta4 (Rattus norvegicus, UniProt P09483+P12392); test: Displacement of [3H]epibatidine from rat recombinant alpha-4-beta-4 nAChR expressed in HEK293 cells; assay type: cell-based
[4] = target: T1, Neuronal acetylcholine receptor; alpha3/beta4; test: Agonist activity at rat alpha-3-beta-4 nAChR expressed in HEK293 cells by FMP assay; assay type: functional, cell-based
Summary of the method: (§1)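 Stable HEK293 line; cells plated 16-24 h, washed, then loaded 30 min at 37 °C with FMP dye in Krebs buffer pH 7.4. Concentration-response curves used maximal responses, fitted to a Hill equation for EC50 and Rmax. Run in duplicate, at least three times.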

[5] = target: Neuronal acetylcholine receptor; alpha3/beta4 (Rattus norvegicus) (UniProt P04757+P12392); test: Agonist activity at rat alpha-3-beta-4 nAChR expressed in HEK293 cells by FMP assay relative to acetylcholine; assay type: functional, cell-based
Summary of the method: as §1, with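 “7.4. Fluorescence (ex 530/em 560 nm) was read before and up to 1 min after agonist addition.” for “7.4.”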

[6] = target: Neuronal acetylcholine receptor subunit alpha-7 (Rattus norvegicus, UniProt Q05941); test: Displacement of [3H]MLA from rat alpha-7 nAChR/mouse 5HT3A chimera expressed in human tsA-201 cells
[7] = target: T2, Neuronal acetylcholine receptor; alpha4/beta2 (Homo sapiens, UniProt P17787+P43681); test: Agonist activity at human alpha-4-beta-2 nAChR expressed in Xenopus oocytes by two-electrode voltage clamp technique; assay type: functional, cell-based, Oocyte
Summary of the method: (§2)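 Defolliculated Xenopus oocytes received 40-50 ng total cRNA of human α7, α3+β4 (1:1) or α4+β2 and were kept at 17 °C. Two-electrode clamp at -60 mV used 3 M KCl electrodes in Oocyte Ringer's pH 7.4, with 12 s agonist pulses 5 min apart at 2.5 mL/min. Peak current was normalized to saturating ACh in the same oocyte (10 mM α7; 1 mM α3β4, α4β2).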

[8] = target: T3, Neuronal acetylcholine receptor; alpha3/beta4 (Homo sapiens, UniProt P30926+P32297); test: Agonist activity at human alpha-3-beta-4 nAChR expressed in Xenopus oocytes by two-electrode voltage clamp technique; assay type: functional, cell-based, Oocyte; summary of the method: as §2
[9] = target: T2, Neuronal acetylcholine receptor; alpha4/beta2; test: Agonist activity at human alpha-4-beta-2 nAChR expressed in Xenopus oocytes by two-electrode voltage clamp technique relative to acetylcholine; assay type: functional, cell-based; conditions: Oocyte; summary of the method: as §2
[10] = target: T3, Neuronal acetylcholine receptor; alpha3/beta4; test: Agonist activity at human alpha3beta4 nAChR expressed in Xenopus oocytes by two-electrode voltage clamp technique at 320 uM relative to acetylcholine; assay type: functional, cell-based; conditions: Oocyte; summary of the method: as §2
[11] = target: T4, Neuronal acetylcholine receptor subunit alpha-7 (Homo sapiens, UniProt P36544); test: Agonist activity at human alpha-7 nAChR expressed in Xenopus oocytes by two-electrode voltage clamp technique; assay type: functional, cell-based, Oocyte; summary of the method: as §2
[12] = target: T4, Neuronal acetylcholine receptor subunit alpha-7; test: Agonist activity at human alpha-7 nAChR expressed in Xenopus oocytes by two-electrode voltage clamp technique at 320 uM relative to acetylcholine; assay type: functional, cell-based; conditions: Oocyte; summary of the method: as §2

T3 sequence (P30926 whole entry): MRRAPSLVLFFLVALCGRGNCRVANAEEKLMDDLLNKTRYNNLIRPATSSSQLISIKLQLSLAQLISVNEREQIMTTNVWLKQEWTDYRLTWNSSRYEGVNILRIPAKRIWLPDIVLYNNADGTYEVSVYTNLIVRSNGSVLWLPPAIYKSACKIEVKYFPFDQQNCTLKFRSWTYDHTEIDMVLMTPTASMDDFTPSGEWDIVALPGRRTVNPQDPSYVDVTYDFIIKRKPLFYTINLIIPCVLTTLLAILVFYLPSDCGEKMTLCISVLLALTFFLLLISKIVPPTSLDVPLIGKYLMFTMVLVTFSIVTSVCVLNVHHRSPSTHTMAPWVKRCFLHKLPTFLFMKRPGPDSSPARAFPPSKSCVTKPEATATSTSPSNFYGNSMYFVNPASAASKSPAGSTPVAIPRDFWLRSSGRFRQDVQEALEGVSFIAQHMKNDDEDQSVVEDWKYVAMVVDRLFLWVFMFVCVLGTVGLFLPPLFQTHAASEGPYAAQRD
T3 sequence (P32297 whole entry): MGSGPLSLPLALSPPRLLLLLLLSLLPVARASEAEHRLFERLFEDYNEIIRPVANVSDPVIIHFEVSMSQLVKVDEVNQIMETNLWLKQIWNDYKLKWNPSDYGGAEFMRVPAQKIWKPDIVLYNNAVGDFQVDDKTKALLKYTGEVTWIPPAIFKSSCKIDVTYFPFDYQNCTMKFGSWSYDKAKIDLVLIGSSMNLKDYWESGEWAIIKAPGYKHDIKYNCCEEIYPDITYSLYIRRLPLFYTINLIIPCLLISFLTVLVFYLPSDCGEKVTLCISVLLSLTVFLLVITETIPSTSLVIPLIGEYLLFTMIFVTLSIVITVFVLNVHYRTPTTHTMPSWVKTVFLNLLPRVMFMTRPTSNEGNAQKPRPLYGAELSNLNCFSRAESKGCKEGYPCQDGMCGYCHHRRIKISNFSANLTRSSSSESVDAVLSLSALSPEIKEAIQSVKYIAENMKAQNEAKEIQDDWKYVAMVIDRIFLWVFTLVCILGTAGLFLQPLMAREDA
T4 sequence (P36544 whole entry): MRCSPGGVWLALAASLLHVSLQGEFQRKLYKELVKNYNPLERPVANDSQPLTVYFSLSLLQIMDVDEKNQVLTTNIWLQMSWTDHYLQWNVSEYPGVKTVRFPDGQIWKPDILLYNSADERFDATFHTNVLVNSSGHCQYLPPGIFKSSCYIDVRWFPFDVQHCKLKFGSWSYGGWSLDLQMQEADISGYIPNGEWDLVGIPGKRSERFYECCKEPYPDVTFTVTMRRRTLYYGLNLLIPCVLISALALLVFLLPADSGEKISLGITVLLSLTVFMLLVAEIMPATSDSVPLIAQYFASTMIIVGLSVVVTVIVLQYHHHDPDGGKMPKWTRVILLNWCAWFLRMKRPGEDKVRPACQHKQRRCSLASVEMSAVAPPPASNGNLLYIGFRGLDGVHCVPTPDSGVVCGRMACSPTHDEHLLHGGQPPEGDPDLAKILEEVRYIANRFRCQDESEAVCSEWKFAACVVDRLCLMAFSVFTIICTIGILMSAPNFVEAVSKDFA
Chain of Neuronal acetylcholine receptor; alpha4/beta2 (Rattus norvegicus, UniProt P09483+P12390) (P09483 whole entry): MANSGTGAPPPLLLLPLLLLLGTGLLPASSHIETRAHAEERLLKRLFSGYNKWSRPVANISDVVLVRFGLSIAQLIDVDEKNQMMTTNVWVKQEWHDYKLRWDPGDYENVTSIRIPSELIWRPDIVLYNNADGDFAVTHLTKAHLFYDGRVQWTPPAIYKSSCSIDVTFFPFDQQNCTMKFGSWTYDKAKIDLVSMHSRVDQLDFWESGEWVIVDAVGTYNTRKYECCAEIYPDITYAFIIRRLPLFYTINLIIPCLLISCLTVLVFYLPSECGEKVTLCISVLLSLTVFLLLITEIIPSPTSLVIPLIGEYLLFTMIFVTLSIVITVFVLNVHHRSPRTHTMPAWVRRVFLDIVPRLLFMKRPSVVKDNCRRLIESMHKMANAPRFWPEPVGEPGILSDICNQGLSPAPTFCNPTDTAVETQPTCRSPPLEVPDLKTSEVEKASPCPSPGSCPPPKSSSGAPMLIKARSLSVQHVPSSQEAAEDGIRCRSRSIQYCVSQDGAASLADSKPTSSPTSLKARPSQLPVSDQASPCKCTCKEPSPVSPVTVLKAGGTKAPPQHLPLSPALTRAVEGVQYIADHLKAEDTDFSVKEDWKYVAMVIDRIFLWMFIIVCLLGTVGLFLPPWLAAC
Chain of Neuronal acetylcholine receptor; alpha4/beta2 (Rattus norvegicus, UniProt P09483+P12390) (P12390 whole entry): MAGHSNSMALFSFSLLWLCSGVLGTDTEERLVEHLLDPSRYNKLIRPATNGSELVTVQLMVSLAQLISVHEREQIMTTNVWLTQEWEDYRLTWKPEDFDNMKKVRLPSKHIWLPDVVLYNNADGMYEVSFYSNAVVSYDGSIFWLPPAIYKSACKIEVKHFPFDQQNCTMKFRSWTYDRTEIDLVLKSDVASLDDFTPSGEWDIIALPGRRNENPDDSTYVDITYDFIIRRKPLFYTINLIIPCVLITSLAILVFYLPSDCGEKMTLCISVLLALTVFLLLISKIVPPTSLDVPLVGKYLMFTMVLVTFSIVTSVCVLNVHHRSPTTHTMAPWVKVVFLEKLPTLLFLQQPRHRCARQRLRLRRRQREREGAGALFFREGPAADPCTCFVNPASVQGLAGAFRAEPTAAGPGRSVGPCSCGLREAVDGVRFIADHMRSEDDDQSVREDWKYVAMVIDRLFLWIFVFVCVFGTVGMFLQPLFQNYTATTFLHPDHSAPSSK
Chain of Neuronal acetylcholine receptor; alpha4/beta4 (P09483 whole entry): as the sequence (P09483 whole entry) above
Chain of Neuronal acetylcholine receptor; alpha4/beta4 (P12392 whole entry): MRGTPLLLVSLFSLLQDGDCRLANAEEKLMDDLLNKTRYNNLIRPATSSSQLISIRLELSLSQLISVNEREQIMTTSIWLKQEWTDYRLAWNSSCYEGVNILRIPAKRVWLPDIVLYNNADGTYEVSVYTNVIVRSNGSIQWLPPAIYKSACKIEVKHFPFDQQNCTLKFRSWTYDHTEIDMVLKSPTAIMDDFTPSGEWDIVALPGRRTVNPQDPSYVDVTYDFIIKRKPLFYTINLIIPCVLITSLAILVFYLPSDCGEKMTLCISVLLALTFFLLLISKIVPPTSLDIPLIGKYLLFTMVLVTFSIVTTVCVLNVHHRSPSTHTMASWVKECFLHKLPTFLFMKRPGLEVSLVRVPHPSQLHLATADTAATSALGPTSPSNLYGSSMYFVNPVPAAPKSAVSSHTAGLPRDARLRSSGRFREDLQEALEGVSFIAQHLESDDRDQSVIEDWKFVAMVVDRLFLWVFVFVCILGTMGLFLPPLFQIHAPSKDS
Chain of Neuronal acetylcholine receptor subunit alpha-7 (Rattus norvegicus, UniProt Q05941) (Q05941 23-502 limits assumed): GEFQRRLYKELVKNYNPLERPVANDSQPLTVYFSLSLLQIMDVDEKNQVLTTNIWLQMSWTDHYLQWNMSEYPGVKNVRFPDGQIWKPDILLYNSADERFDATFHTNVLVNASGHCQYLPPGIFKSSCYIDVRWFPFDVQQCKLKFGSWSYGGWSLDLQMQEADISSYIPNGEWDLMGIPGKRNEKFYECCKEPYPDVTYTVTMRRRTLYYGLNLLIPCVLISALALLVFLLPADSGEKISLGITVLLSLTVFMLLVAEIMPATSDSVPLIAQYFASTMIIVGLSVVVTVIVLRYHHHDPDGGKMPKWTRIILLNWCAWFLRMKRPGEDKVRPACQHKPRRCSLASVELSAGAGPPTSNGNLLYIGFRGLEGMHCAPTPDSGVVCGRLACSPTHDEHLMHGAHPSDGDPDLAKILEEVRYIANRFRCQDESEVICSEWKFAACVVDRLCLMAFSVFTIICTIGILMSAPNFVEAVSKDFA
T1 sequence (P04757 whole entry): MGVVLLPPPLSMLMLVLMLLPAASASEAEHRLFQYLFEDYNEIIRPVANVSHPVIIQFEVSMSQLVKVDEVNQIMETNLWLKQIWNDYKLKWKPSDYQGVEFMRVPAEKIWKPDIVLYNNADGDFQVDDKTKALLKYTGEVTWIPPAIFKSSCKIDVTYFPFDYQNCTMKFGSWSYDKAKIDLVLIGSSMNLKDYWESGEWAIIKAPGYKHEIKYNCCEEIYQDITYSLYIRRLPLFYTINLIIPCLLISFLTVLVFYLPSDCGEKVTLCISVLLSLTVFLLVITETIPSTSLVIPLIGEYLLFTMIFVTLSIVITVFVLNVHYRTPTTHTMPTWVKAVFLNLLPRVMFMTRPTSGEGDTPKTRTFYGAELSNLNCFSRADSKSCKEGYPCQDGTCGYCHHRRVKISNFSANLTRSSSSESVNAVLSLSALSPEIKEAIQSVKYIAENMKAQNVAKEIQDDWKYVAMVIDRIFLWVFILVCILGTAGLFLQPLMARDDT
T1 sequence (P12392 whole entry): as the sequence (P12392 whole entry) above

Compound	Ki [1] [µM]	Ki [2] [µM]	Ki [3] [µM]	Ki ([4]; read-out: Ki) [µM]	Ki ([4]; read-out: pKi (converted)) [µM]	Activity [5] [%]	Ki [6] [µM]	EC50 ([4]; read-out: pEC50 (converted)) [µM]	EC50 ([4]; read-out: EC50) [µM]	EC50 [7] [µM]	EC50 ([8]; read-out: EC50) [µM]	EC50 ([8]; read-out: pEC50 (converted)) [µM]	Activity [9] [%]	Activity [10] [%]	EC50 ([11]; read-out: EC50) [µM]	EC50 ([11]; read-out: pEC50 (converted)) [µM]	Activity [12] [%]
CC(CCOC(=O)N1CCCC1)N(C)C (configuration not stated)	0.21	25	2.2	–	–	–	–	–	–	–	–	–	–	–	–	–	–
CC(CCOC(=O)N1CC(C)(C)C1)N(C)C (configuration not stated)	0.058	300	0.72	0.3	316	43	–	–	–	–	–	–	–	–	–	–	–
CC(CCOC(=O)N1CC(F)(F)C1)N(C)C (configuration not stated)	0.058	–	1.6	–	–	75	–	–	–	–	–	–	–	–	–	–	–
CC(CCOC(=O)N1CCC1C)N(C)C (configuration not stated)	0.015	2.5	0.23	0.0054	5.01	89	> 1000	–	–	–	–	–	–	–	–	–	–
CC(CCOC(=O)C1CC1)N(C)C (configuration not stated)	0.0038	4.2	0.26	–	–	105	280	7.94	–	–	–	–	–	–	–	–	–
CC1CN(C(=O)OCC[C@@H](C)N(C)C)C1	0.00091	19	0.18	–	–	–	–	–	–	–	–	–	–	–	–	–	–
CC(CCOC(=O)c1ccccc1)N(C)C (configuration not stated)	0.32	100	10	–	–	–	190	–	–	–	–	–	–	–	–	–	–
CC(C)C(=O)OCCC(C)N(C)C (configuration not stated)	0.03	8.5	0.76	–	–	100	> 1000	–	24	–	–	–	–	–	–	–	–
CC(=O)OCCC(C)N(C)C (configuration not stated)	0.065	4.1	0.37	–	–	97	> 1000	–	23	–	–	–	–	–	–	–	–
CC(CCOC(=O)C1CCC1)N(C)C (configuration not stated)	0.1	3.5	0.46	–	–	85	290	–	8.5	–	–	–	–	–	–	–	–
CC1CN(C(=O)OCC[C@H](C)N(C)C)C1	0.057	100	7.1	–	–	–	–	–	–	–	–	–	–	–	–	–	–
CC(CCOC(=O)N1CCC1)N(C)C (configuration not stated)	0.0051	11	0.19	0.023	25.1	106	–	–	–	7.1	> 320	> 316	66	23	–	–	–
CC(CCOC(=O)N1CCCCC1)N(C)C (configuration not stated)	0.091	2.6	0.35	–	–	–	–	–	–	–	–	–	–	–	–	–	–
CC(CCOC(=O)N1CCC1(C)C)N(C)C (configuration not stated)	0.21	25	3.2	0.051	50.1	90	–	–	–	–	–	–	–	–	–	–	–
CC1CN(C(=O)OCCC(C)N(C)C)C1 (configuration not stated)	0.0021	23	0.26	0.048	50.1	91	> 1000	–	–	85	> 320	> 316	9.5	12	> 320	> 316	0.9
CC(CCOC(=O)n1cccc1)N(C)C (configuration not stated)	0.31	100	11	0.1	316	27	> 1000	–	–	–	–	–	–	–	–	–	–
CC(CCOC(=O)N(C)C)N(C)C (configuration not stated)	0.02	0.42	0.15	0.0077	7.94	105	> 1000	–	–	–	–	–	–	–	–	–	–
